Measured values as given in article PMC6310869 (CPT: Pharmacometrics & Systems Pharmacology, 2018).
pKi: −log10 of the molar value. “Also recorded” adds a separate entry of the source.

Tests used:
CYP2D6 [1] = biological target: T1, CYP2D6 (Homo sapiens, UniProt P10635); details: ref Simcyp; cited from earlier work
[2] = Clinical pharmacokinetics, phase I study in patients with solid tumors; type: in vivo; details: human, plasma, iv
CYP2D6 [3] = biological target: T1, CYP2D6; assay: Direct inhibition; type: in vitro ADME
[4] = patients; cited from earlier work
CYP3A4/5 [5] = type: in vitro ADME; details: human, pooled human liver microsomes, probe midazolam (1'-hydroxylation)
CYP2D6 [6] = biological target: T1, CYP2D6; assay: In vitro time-dependent inhibition of CYP2D6; type: in vitro ADME; details: in vitro data
[7] = Plasma protein binding in fresh human plasma by ultrafiltration; type: in vitro ADME
Outline: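 Fresh human plasma spiked with test compound at 5, 10 and 75 μg/mL and incubated 0.5 hours at 37°C. Ultrafiltration followed by LC-MS/MS of both the ultrafiltrate and the originally spiked plasma.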

[8] = logP by shaking octanol/water, HPLC quantification; type: physicochemical
Outline: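 Shake-flask method: octanol-saturated water holding test compound (~26 mg/mL) was shaken with an equal volume of water-saturated octanol for 1 hour at 23°C. Compound quantified by HPLC in each separated phase.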

CYP3A4/5 [9] = assay: Direct inhibition; type: in vitro ADME; details: human, pooled human liver microsomes, probe midazolam (1'-hydroxylation)
human hepatocytes = assay: Cell integrity of hepatocyte cultures; type: cell-based; details: for Lactate dehydrogenase release: 3 days
Outline: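 Cryopreserved primary human hepatocytes from 3 white donors, dosed once daily for 3 days with test compound (1, 2.5, 10 μM), vehicle, 25 μM flumazenil (negative control) or 20 μM rifampicin (positive control). Cell integrity judged by lactate dehydrogenase release into the culture medium and by microscopic review of morphology and confluency.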

CYP2B6 = biological target: T2, CYP2B6 (Homo sapiens, UniProt P20813); type: in vitro ADME; details: pooled human liver microsomes, probe efavirenz (8-hydroxylation)
T2 sequence (P20813 1-491): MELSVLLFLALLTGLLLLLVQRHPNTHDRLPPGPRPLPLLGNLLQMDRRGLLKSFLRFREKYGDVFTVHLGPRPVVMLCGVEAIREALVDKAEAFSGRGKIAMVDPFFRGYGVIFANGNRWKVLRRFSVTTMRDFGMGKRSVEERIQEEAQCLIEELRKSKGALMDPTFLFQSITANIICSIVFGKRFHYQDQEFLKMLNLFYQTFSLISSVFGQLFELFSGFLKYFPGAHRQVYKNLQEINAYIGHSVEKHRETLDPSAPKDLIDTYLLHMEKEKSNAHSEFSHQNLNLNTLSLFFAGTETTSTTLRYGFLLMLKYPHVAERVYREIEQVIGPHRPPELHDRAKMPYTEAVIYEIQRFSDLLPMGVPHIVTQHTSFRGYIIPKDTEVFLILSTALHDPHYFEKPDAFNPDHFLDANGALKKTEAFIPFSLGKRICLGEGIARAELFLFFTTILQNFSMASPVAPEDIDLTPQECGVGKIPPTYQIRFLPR

CYP3A4 mRNA = assay: Induction in primary cultures of cryopreserved human hepatocytes; type: cell-based; details: 1 μM, once daily for 3 days, 3 donors
Outline: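 Primary cultures of cryopreserved human hepatocytes, 3 white donors as independent evaluations. Dosed once daily for 3 days with test compound (1, 2.5, 10 μM), vehicle, 25 μM flumazenil (negative control) or 20 μM rifampicin (positive control). Cells lysed and total RNA harvested; CYP3A4 mRNA quantified by RT-PCR.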

CYP3A4 = details: ref Simcyp; cited from earlier work
CYP3A = details: cited from earlier work

T1 sequence (P10635 whole entry): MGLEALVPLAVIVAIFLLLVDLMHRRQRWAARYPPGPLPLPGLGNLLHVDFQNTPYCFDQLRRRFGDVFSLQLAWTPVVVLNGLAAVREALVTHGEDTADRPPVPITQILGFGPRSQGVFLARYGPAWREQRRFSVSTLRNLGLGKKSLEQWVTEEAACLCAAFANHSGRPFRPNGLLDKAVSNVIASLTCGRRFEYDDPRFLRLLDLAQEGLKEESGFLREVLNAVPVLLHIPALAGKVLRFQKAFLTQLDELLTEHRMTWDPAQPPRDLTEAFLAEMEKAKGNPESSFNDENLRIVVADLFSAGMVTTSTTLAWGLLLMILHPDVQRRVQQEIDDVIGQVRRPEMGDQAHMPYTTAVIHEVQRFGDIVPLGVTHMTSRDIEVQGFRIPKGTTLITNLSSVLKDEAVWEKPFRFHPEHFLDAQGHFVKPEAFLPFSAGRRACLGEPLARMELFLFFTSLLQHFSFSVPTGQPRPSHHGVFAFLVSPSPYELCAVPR

In the case of `COc1ccc2c(c1)[C@]13CCCC[C@@H]1[C@H](C2)N(C)CC3` [Dextromethorphan], the “fmCYP (fraction of substrate metabolized by CYP)” value (CYP2D6 [1]) is listed as 0.72.
`Cn1c(COP(=O)(NCCBr)NCCBr)cnc1[N+](=O)[O-]` [Evofosfamide, [1‐methyl‐2‐nitro‐1H‐imidazole‐5‐yl] methyl N, N’‐bis [2‐bromoethyl] diamidophosphate] showed a Vd [2] of 0.43 L/kg, a clearance [2] of 1060 mL/min and a pKi (CYP2D6 [3]) of 4.07. The Elimination half-life [4] was 48.6 min, the KI (inactivation) (CYP3A4/5 [5]) was 370 µM and the kinact (CYP3A4/5 [5]) was 0.000417 s⁻¹. The “Time-dependent inhibition of CYP2D6” value (CYP2D6 [6]) was “not time‐dependent”, the fraction unbound at 0.5 h [7] was 0.455 and the logP at 1 hour [8] was 0.92. The Ki at 5 min (CYP3A4/5 [9]) was 141 µM, the “Microscopic evaluation of toxicity” value (human hepatocytes; 1 μM, day 3, some signs of toxicity in third preparation) was “no signs of toxicity in two of the three donor cells” and the Lactate dehydrogenase release (human hepatocytes; 10 μM, versus control incubations) was “higher”. The Lactate dehydrogenase release (human hepatocytes; 1 and 2.5 μM) was “comparable to control incubations”, the “Microscopic evaluation of toxicity” value (human hepatocytes; 2.5 and 10 μM) was “Toxicity was observed in all donor cells” and the KI (inactivation) (CYP2B6) was 3200 µM. For the same compound, the kinact (CYP2B6) was 0.000533 s⁻¹ and the “Effect on CYP3A4 mRNA” value (CYP3A4 mRNA) was “no increase; also recorded: No induction”.
For `Cc1ncc2n1-c1ccc(Cl)cc1C(c1ccccc1F)=NC2` [Midazolam], the “fmCYP (fraction of substrate metabolized by CYP)” value (CYP3A4) is listed as 0.96 and the “Fraction escaping gut metabolism in the absence of inhibitor (fG)” value (CYP3A) is listed as 0.57.
